# Experiments:
# [1] = In vitro release study from IVR segments with release modelling; format: physicochemical
# HIV-1IIIB = assay: Cytopathic effects; format: cell-based
# HIV-1ZA/97/009 = assay: Anti-HIV assay in fresh human PBMCs; format: cell-based
# HIV-1RF = assay: Inhibition of cell to cell virus transmission assay; format: cell-based
# [2] = Determination of aqueous solubility; format: physicochemical; settings: DDI water, 37°C
# Summary of the method: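 Saturated solution of test compound in 18 MΩ DDI water, shaken at 250 rpm at 37°C. Aliquots at time zero, 24 h and 48 h were filtered through 0.2 µm nylon and stored at −80°C before analysis.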
# [3] = Chemical stability of the analogues in aqueous solution at pH 4.0 and 5.0; format: physicochemical
# Summary of the method: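 Test compound prepared as 50 µM stock solutions in 10 mM acetate buffer (pH 4.0 and 5.0) and held at 40°C/75% RH. Aliquots were taken at 0, 1, 2 and 4 weeks; time-zero samples (n=3) were stored at −80°C. Drug content was measured by HPLC with norethindrone internal standard (LOQ 18.0 pmol). k = −2.303 × slope of a linear regression of log concentration vs time (first order).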
smiles,measurement,setting,value
"Cc1cc(C)cc(C(=O)c2c(C(C)C)c(=O)[nH]c(=O)n2CC2CC2)c1 [IQP-0528, 1-cyclopropylmethyl-6-(3,5-dimethyl-benzoyl)-5-isopropyl-1H-pyrimidine-2,4-dione]",diffusivity,[1]; IQP-0528 single agent IVR,3.9 ± 0.4 × 10^−10 cm^2/s
same,release of IQP-0528 relative to SAMT-10 by mass,[1]; combination IVR,~3.5 times
same,diffusivity,"[1]; combination IVR, in presence of 8% SAMT-10",2.8 ± 0.8 × 10^−10 cm^2/s
same,decrease of diffusivity in the presence of 8% SAMT-10,[1]; combination vs single agent IVR,27%
same,cumulative release,"[1]; from combination IVR, 30 days, scaled to full IVR",86 ± 13 mg/IVR
same,EC95,HIV-1IIIB; CEM-SS/HIV-1IIIB,8 nM
same,EC50,"HIV-1IIIB; Human immunodeficiency virus 1, CEM-SS",2 nM
same,EC50,"HIV-1ZA/97/009; Human immunodeficiency virus 1, PBMC, in Homo sapiens",6 nM
same,EC95,HIV-1ZA/97/009; PBMCs/HIV-1ZA/97/009,19 nM
same,EC95,HIV-1RF; HIV-1RF Cell to Cell Transmission,85 nM
same,EC50,HIV-1RF; Human immunodeficiency virus 1,6 nM
NC(=O)CCNC(=O)c1ccccc1SC(=O)c1ccccc1 [SAMT-08],water solubility,[2],2377.6 ± 27.8 µM
same,concentration remaining in aqueous solution,"[3]; pH 4.0, 40°C/75% RH, 0 weeks",46.5 ± 0.1 µM
same,concentration remaining in aqueous solution,"[3]; pH 4.0, 40°C/75% RH, 1 week",40.9 ± 0.1 µM
same,concentration remaining in aqueous solution,"[3]; pH 4.0, 40°C/75% RH, 2 weeks",35.1 ± 0.5 µM
same,concentration remaining in aqueous solution,"[3]; pH 4.0, 40°C/75% RH, 4 weeks, ND = Not Detected",26.8 ± 0.2 µM
same,Degradation rate constant (k),"[3]; pH 4.0, first order",2.3 10^−7 sec^−1
same,concentration remaining in aqueous solution,"[3]; pH 5.0, 40°C/75% RH, 0 weeks",68.6 ± 0.2 µM
same,concentration remaining in aqueous solution,"[3]; pH 5.0, 40°C/75% RH, 1 week",57.3 ± 0.6 µM
same,concentration remaining in aqueous solution,"[3]; pH 5.0, 40°C/75% RH, 2 weeks",49.0 ± 1.8 µM
same,concentration remaining in aqueous solution,"[3]; pH 5.0, 40°C/75% RH, 4 weeks, ND = Not Detected",36 ± 1.43 µM
same,Degradation rate constant (k),"[3]; pH 5.0, first order",2.3 10^−7 sec^−1

# Reference: paper PMC4822498 (Journal of pharmaceutical sciences, 2015)
